This note sets out measurements from PubChem BioAssay.

Structures are written as SMILES. Calls of active or inactive are those of the source.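 The calls were made as follows, unless noted: active = viability at or under a set limit in both replicates, limit being median viability minus 3 SD (cut at about 48% in these data, passing the limit was not always enough); inconclusive = at or under the limit in just one replicate; inactive = at or above the limit in both replicates.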

Experiment [1] is described as follows: Her2 expression decrease, cell viability multiplex – SKBR3 breast tumor cells, AlphaScreen, ATP viability, primary screen (AID 461;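 active = Her2 level under about 52% in both replicate screens, with viability over 70% of control, limit read from the data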;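 as to Her2 level: lower value means less Her2 protein in the cells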;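 as to viability: percent of carrier control wells set as 100% viability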). The note with it: SKBR3 Her2 protein level, 18-24 h, measured here: SKBR3 viability, ATP luminescence, at 10 µM.
The target of experiment [2] is Receptor tyrosine-protein kinase erbB-2 (Homo sapiens) (UniProt P04626). Described as above. The note with it: 18-24 h, at 10 µM, stronger effect = lower value.
Experiment [3] can be described thus: reduced viability of SK-BR-3 breast cancer cells – cell-based, 24 h, human, pilot screen (AID 572;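 active = viability at or below 10% of carrier control in both of two separate runs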;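 also: compound exposure lasted between 18 and 24 h rather than exactly 24 h; 100% = carrier-treated control wells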). The note with it: SK-BR-3 viability, CellTiter-Glo luminescence, at 10 µM, stronger effect = lower value.
Experiment [4] in a line: HUVEC growth inhibition – cell-based, human, primary screen (AID 575;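 active = viability at or below 30% in both replicate assays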;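 also: 100% = median of untreated cell wells with 0.1% DMSO on each plate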). The note with it: HUVEC proliferation, CellTiter-Glo luminescence, 72 h; at 10 µM; stronger effect = lower value. The gist of the method: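 Material: primary human umbilical vein endothelial cells / Schedule: 72 h exposure, 37 °C, 5% CO2, 30 min RT equilibration / Signal: ATP-based CellTiter-Glo luminescent read / Read-out basis: percent of median DMSO-control luminescence / Control set: 32 DMSO-only cell-control wells (high), 32 MePR drug-control wells (low) per plate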
(In ATP-based viability assays light output follows the ATP content of the culture.)

Experiment [5] in a line: H69AR cell proliferation blockers – human, duplicate replicates, primary screen (AID 580).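 Also: 100% = mean luminescence of untreated wells and 0% = no signal.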 Particulars: H69AR lung tumor cells viability, ATP luminescence, 72 h; at 10 µM; stronger effect = lower value.
Experiment [6] can be described thus: MRP1 drug-resistance reversers in H69AR cells – cell-based, doxorubicin co-treatment, pilot screen (AID 601;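 active = viability loss from added drug above about 55%, and viability with drug at most 40%, in both replicates, limit read from the data, passing the limit was not always enough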). Particulars: CellTiter-Glo, 72 h, at 10 µM; for differential viability (reversal): stronger effect = higher value.
Experiment [7] is described as follows: yeast transport mutant growth inhibition pilot in 384-well plates, post-Golgi transport modulator project (AID 636; in the data active = inhibition above about 31%). The note with it: absorbance 615 nm, about 18 h, stronger effect = higher value.
Experiment [8] can be described thus: growth suppression of yeast trafficking mutant, preliminary HTS, modulators of trafficking downstream of Golgi apparatus project, 1536-format plate, OD 615 nm (AID 637; in the data active = inhibition above about 30%). The note with it: yeast transport mutant growth, absorbance 615 nm, 18 h; stronger effect = higher value.
Where [9] appears, read: H69AR cells + 2 uM doxorubicin, measured here: viability with 2 uM doxorubicin, stronger effect = lower value.
The mark [10] stands for this setting: H69AR cells, compound alone cytotoxicity.

Chain of Receptor tyrosine-protein kinase erbB-2 (Homo sapiens) (P04626 whole entry, looked up): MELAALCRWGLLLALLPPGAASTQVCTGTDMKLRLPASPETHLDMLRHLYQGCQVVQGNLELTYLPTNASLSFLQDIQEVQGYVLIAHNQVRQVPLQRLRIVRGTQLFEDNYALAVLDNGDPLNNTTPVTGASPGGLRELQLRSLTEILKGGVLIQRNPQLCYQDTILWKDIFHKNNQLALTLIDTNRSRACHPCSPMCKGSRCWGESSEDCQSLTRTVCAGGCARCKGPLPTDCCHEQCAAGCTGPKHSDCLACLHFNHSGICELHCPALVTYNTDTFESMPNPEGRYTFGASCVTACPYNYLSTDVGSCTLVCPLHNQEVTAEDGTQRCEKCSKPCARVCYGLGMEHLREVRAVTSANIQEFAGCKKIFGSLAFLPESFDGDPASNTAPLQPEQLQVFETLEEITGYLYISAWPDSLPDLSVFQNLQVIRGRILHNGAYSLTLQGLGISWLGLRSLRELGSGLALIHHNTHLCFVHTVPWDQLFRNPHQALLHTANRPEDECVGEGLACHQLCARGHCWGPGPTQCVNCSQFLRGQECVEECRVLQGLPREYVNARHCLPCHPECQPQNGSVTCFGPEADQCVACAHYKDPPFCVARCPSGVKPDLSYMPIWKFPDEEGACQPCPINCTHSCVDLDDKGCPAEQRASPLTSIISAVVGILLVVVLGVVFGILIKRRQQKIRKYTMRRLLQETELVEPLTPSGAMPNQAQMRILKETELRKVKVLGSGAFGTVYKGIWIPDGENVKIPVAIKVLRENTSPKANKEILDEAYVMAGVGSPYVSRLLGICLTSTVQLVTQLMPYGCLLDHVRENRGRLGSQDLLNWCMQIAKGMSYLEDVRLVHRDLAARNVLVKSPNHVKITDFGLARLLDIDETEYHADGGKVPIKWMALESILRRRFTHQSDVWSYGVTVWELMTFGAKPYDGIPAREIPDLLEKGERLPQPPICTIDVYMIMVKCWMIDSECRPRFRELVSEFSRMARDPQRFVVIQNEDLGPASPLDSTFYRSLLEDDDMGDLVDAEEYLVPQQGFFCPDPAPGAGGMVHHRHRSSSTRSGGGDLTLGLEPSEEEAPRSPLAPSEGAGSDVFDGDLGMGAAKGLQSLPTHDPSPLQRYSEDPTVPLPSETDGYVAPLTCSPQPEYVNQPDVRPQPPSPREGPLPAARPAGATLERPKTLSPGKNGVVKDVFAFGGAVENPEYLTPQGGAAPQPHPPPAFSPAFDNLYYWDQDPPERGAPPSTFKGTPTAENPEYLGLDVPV

Broadly, the viability is a read-out of living cells in per cent, often relative to untreated cells. By inhibition is commonly meant the relative decrease from the control value, in per cent. Turning to `Cn1c(=O)c2c3c(sc2n2c(SCC(=O)c4ccc(Cl)cc4)nnc12)COC(C)(C)C3`, the viability was 119% in experiment [1]; 119% (inactive) in experiment [3]; 76.6% (inactive) in experiment [4]; 79.7% (inactive) in experiment [5]; 56.4% in experiment [6] (setting [9]); 79.7% in experiment [6] (setting [10]). In experiment [2], the Her2 level is 102% (inactive). Further, the differential viability (reversal) in experiment [6] (H69AR cells + 2 uM doxorubicin) was 23.3% (inactive). Besides, the inhibition in experiment [7] was -0.91% (inactive); in experiment [8], -2.7% (inactive).
Turning to `CN(CC(=O)N1CCN(C2CCCCC2)CC1)S(=O)(=O)c1cccc2nsnc12`, the viability in experiment [1] is 88%; in experiment [3], 88% (inactive); in experiment [4] it was 107% (inactive); in experiment [5], 97.2% (inactive); in experiment [6] (setting [9]), 91.5%; in experiment [6] (setting [10]), 97.2%. For the same compound, the Her2 level in experiment [2] was 83% (inactive). For the same compound, in experiment [6] (H69AR cells + 2 uM doxorubicin), the differential viability (reversal) was 5.6% (inactive). Also, the figures for the inhibition in experiment [7] and in experiment [8] were -4.53% (inactive) and 6.23% (inactive), respectively.
With `CCn1c(SCC(=O)c2ccc(Cl)cc2)nnc1-c1ccoc1C`, the viability is 118% in experiment [1]; 118% (inactive) in experiment [3]; 98.2% (inactive) in experiment [4]; 93.6% (inactive) in experiment [5]; 89.6% in experiment [6] (setting [9]); 93.6% in experiment [6] (setting [10]). The Her2 level in experiment [2] is 104% (inactive). Moreover, the differential viability (reversal) in experiment [6] (H69AR cells + 2 uM doxorubicin) was 4% (inactive). Also, the values for the inhibition in experiment [7] and in experiment [8] were -2.84% (inactive) and -0.98% (inactive), respectively.
Take `COc1ccc(CNC(=O)C(c2ccco2)N(Cc2cccs2)C(=O)Cc2cccs2)cc1` (stereo not given): the viability in experiment [1] was 96.5%; in experiment [3], 96.5% (inactive); in experiment [4], 67.5% (inactive); in experiment [5] it was 72.5% (inactive); in experiment [6] (setting [9]), 64.3%; in experiment [6] (setting [10]) it was 72.5%. Besides, in experiment [2], the Her2 level was 86.5% (inactive). Besides, the differential viability (reversal) in experiment [6] (H69AR cells + 2 uM doxorubicin) was 8.17% (inactive). Besides, the figures for the inhibition in experiment [7] and in experiment [8] were -1.95% (inactive) and -4.29% (inactive), respectively.
For the compound `COc1ccc(N2CCN(C(=O)CSc3nnc(Cn4nnc5ccccc54)n3C)CC2)cc1`, the viability is 99.5% in experiment [1]; 99.5% (inactive) in experiment [3]; 108% (inactive) in experiment [4]; 103% (inactive) in experiment [5]; 92.1% in experiment [6] (setting [9]); 103% in experiment [6] (setting [10]). Also, the Her2 level in experiment [2] was 111% (inactive). The differential viability (reversal) in experiment [6] (H69AR cells + 2 uM doxorubicin) was 11.4% (inactive). Besides, the inhibition was -1.97% (inactive) in experiment [7] and -6.61% (inactive) in experiment [8].
As to `CCOCCn1c(CN2CCN(c3cccc(Cl)c3)CC2)nc2c1c(=O)n(C)c(=O)n2C`, the viability is 85% in experiment [1]; 85% (inactive) in experiment [3]; 94.5% (inactive) in experiment [4]; 80.1% (inactive) in experiment [5]; 38.6% in experiment [6] (setting [9]); 80.1% in experiment [6] (setting [10]). Further, in experiment [2], the Her2 level is 110% (inactive). Moreover, the differential viability (reversal) in experiment [6] (H69AR cells + 2 uM doxorubicin) is 41.5% (inactive). Moreover, the inhibition in experiment [7] is -3.07% (inactive); in experiment [8], -6.17% (inactive).
Regarding `COC(=O)c1[nH]c2ccccc2c1NS(=O)(=O)c1ccc(OC)cc1OC`, the viability was 88.5% in experiment [1]; 88.5% (inactive) in experiment [3]; 96.8% (inactive) in experiment [4]; 84% (inactive) in experiment [5]; 99.4% in experiment [6] (setting [9]); 84% in experiment [6] (setting [10]). Moreover, in experiment [2], the Her2 level is 82% (inactive). In addition, the differential viability (reversal) in experiment [6] (H69AR cells + 2 uM doxorubicin) is -15.4% (inactive). In addition, the values for the inhibition in experiment [7] and in experiment [8] were -5.26% (inactive) and -3.82% (inactive), respectively.
On to `COc1cccc2cc(C(=O)N3CCc4ccccc43)c(=O)oc12`, for which the viability was 92% in experiment [1]; 92% (inactive) in experiment [3]; 95.2% (inactive) in experiment [4]; 94.2% (inactive) in experiment [5]; 90% in experiment [6] (setting [9]); 94.2% in experiment [6] (setting [10]). Besides, the Her2 level in experiment [2] is 74% (inactive). Also, in experiment [6] (H69AR cells + 2 uM doxorubicin), the differential viability (reversal) was 4.2% (inactive). Also, the inhibition in experiment [7] was -3.03% (inactive); in experiment [8], 0.63% (inactive).
Take `O=C(Cc1ccc(Br)cc1)N1CCCCCC1`: the viability in experiment [1] is 108%; in experiment [3], 108% (inactive); in experiment [4], 115% (inactive); in experiment [5], 97.9% (inactive); in experiment [6] (setting [9]), 89.6%; in experiment [6] (setting [10]), 97.9%. In experiment [2], the Her2 level is 106% (inactive). The differential viability (reversal) in experiment [6] (H69AR cells + 2 uM doxorubicin) was 8.29% (inactive). The inhibition in experiment [7] was -4.08% (inactive); in experiment [8], -0.49% (inactive).
Consider `COc1ccccc1C(=O)NC(C)C(c1cccs1)N1CCN(C)CC1` (stereo not given), for which the viability was 103% in experiment [1]; 103% (inactive) in experiment [3]; 78.9% (inactive) in experiment [4]; 91.1% (inactive) in experiment [5]; 91.5% in experiment [6] (setting [9]); 91.1% in experiment [6] (setting [10]). For the same compound, in experiment [2], the Her2 level is 149% (inactive). Further, in experiment [6] (H69AR cells + 2 uM doxorubicin), the differential viability (reversal) was -0.4% (inactive). Further, the inhibition was 1.58% (inactive) in experiment [7] and -6.67% (inactive) in experiment [8].
For `NC(=O)c1oc2ccc(Cl)cc2c1NC(=O)CN1CCOCC1`, the viability in experiment [1] is 93.5%; in experiment [3], 93.5% (inactive); in experiment [4], 85.3% (inactive); in experiment [5], 98.5% (inactive); in experiment [6] (setting [9]), 88.4%; in experiment [6] (setting [10]) it was 98.5%. Moreover, the Her2 level in experiment [2] was 81% (inactive). The differential viability (reversal) in experiment [6] (H69AR cells + 2 uM doxorubicin) was 10.1% (inactive). Further, the inhibition in experiment [7] was -5.26% (inactive); in experiment [8], -2.36% (inactive).
Turning to `COc1cc(OC)cc(-c2nc3nc(C)c(CCC(=O)O)c(C)n3n2)c1`, the viability in experiment [1] was 106%; in experiment [3], 106% (inactive); in experiment [4], 80.1% (inactive); in experiment [5], 91.5% (inactive); in experiment [6] (setting [9]), 84%; in experiment [6] (setting [10]), 91.5%. In addition, the Her2 level in experiment [2] was 81.5% (inactive). The differential viability (reversal) in experiment [6] (H69AR cells + 2 uM doxorubicin) was 7.47% (inactive). Further, the inhibition is -4.08% (inactive) in experiment [7] and 0.18% (inactive) in experiment [8].
For `Cc1cc2ncn(S(=O)(=O)c3ccc(S(=O)(=O)N4CCOCC4)cc3)c2cc1C`, the viability in experiment [1] was 91.5%; in experiment [3], 91.5% (inactive); in experiment [4], 102% (inactive); in experiment [5], 98.3% (inactive); in experiment [6] (setting [9]), 97.3%; in experiment [6] (setting [10]), 98.3%. Also, in experiment [2], the Her2 level was 91.5% (inactive). Also, in experiment [6] (H69AR cells + 2 uM doxorubicin), the differential viability (reversal) is 0.945% (inactive). The results for the inhibition in experiment [7] and in experiment [8] were -1.47% (inactive) and -7.1% (inactive), respectively.
Turning to `O=C(CCSc1ccccc1)Nc1ccc(S(=O)(=O)N2CCOCC2)cc1`, the viability in experiment [1] was 102%; in experiment [3], 102% (inactive); in experiment [4], 81.2% (inactive); in experiment [5] it was 104% (inactive); in experiment [6] (setting [9]), 91.6%; in experiment [6] (setting [10]), 104%. Moreover, the Her2 level in experiment [2] was 83.5% (inactive). For the same compound, in experiment [6] (H69AR cells + 2 uM doxorubicin), the differential viability (reversal) was 12.5% (inactive). The inhibition in experiment [7] was -9.18% (inactive); in experiment [8], -1.27% (inactive).
`CCC(C)OC(=O)c1[nH]c2c(c1C)C(=O)CC(c1ccc(N(C)C)cc1)C2` (stereo not given): the viability was 88.5% in experiment [1]; 88.5% (inactive) in experiment [3]; 57.9% (inactive) in experiment [4]; 27.6% (active) in experiment [5]; 75.3% in experiment [6] (setting [9]); 27.6% in experiment [6] (setting [10]). Further, the Her2 level in experiment [2] was 73% (inactive). Further, the differential viability (reversal) in experiment [6] (H69AR cells + 2 uM doxorubicin) was -47.7% (inactive). For the same compound, the inhibition in experiment [7] was -2.93% (inactive); in experiment [8] it was 24.8% (inactive).
